# Measurements reported in ChEMBL document CHEMBL1250494, “Synthesis of new 3-aryl-4,5-dihydropyrazole-1-carbothioamide derivatives. An investigation on their ability to inhibit monoamine oxidase” (Eur J Med Chem, 2010).
# Experiments:
# [1] = target: T1, Amine oxidase [flavin-containing] B (Homo sapiens, UniProt P27338); assay: biochemical; format: cell-based
# T1 sequence (P27338 whole entry): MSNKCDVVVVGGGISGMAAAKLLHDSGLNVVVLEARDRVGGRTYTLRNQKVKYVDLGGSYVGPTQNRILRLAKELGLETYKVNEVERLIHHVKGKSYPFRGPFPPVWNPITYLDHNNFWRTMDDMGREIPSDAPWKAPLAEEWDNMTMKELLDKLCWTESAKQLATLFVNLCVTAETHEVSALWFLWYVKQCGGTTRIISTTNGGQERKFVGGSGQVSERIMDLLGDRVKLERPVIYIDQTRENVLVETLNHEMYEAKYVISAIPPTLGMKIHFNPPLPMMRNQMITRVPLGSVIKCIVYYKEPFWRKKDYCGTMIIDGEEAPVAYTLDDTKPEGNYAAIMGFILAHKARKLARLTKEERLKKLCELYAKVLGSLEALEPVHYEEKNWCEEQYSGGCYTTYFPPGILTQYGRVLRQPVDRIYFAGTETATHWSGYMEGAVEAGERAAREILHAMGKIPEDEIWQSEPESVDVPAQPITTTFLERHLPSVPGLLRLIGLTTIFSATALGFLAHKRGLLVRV
# [2] = target: T2, Amine oxidase [flavin-containing] A (Homo sapiens, UniProt P21397); assay: Inhibition of human recombinant MAOA expressed in baculovirus infected BTI insect cells assessed as hydrogen peroxide production at 100 uM after 15 mins by Amplex red assay; details: 0.25 h; for inhibition (INH): 100 µM
# T2 sequence (P21397 whole entry): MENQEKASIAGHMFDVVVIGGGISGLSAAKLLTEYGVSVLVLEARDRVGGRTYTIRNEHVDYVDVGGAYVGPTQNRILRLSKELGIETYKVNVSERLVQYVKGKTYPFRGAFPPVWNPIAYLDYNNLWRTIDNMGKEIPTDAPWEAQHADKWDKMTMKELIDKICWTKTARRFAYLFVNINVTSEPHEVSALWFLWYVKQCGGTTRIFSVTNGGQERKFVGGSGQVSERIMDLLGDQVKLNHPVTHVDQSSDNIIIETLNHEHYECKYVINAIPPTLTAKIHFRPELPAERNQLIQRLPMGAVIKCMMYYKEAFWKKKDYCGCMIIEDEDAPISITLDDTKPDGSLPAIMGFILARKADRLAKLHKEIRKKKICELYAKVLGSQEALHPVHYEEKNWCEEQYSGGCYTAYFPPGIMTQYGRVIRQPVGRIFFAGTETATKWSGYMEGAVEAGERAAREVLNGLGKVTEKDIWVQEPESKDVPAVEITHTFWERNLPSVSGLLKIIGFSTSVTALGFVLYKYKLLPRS
# Outline: (§1)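 Recombinant hMAO-A or hMAO-B, in an amount oxidizing 165 pmol p-tyramine/min in controls, preincubated with test drug 15 min at 37 °C in 0.05 M sodium phosphate pH 7.4, dark. Reaction started with 1 U/ml HRP, Amplex Red and 1 mM p-tyramine (final). Resorufin read at ex 545/em 590 nm over 15 min. Background subtracted; vehicle (DMSO) controls. Precipitation limited higher concentrations.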
# Homo sapiens = species: Homo sapiens; assay: Selectivity index, ratio of IC50 for human recombinant MAOA to IC50 for human recombinant MAOB
# Outline: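 IC50 values for hMAO-A and hMAO-B came from the Amplex Red/HRP assay, with 1 mM p-tyramine and readings at ex 545/em 590 nm at 37 °C. […] The selectivity index is IC50(MAO-A)/IC50(MAO-B). Where MAO-A was not inhibited, its IC50 was set at the highest concentration tested. Values are mean ± SEM.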
# [3] = target: T1, Amine oxidase [flavin-containing] B; assay: Inhibition of human recombinant MAOB expressed in baculovirus infected BTI insect cells assessed as hydrogen peroxide production at 100 uM after 15 mins by Amplex red assay; details: 0.25 h; for inhibition (INH): 100 µM
# Outline: as §1
# [4] = target: T1, Amine oxidase [flavin-containing] B; assay: Inhibition of human recombinant MAOB expressed in baculovirus infected BTI insect cells assessed as hydrogen peroxide production at 1 mM after 15 mins by Amplex red assay; details: 0.25 h, 1000 µM
# Outline: as §1
IC50 [1] [µM],inhibition (INH) [2],Selectivity Index (Homo sapiens),inhibition (INH) [3],Compound,also measured
18.1,Not Active,> 5.51,,Cc1ccc(C2=NN(C(N)=S)CC2)cc1,
,Not Active,,Not Active,CNC(=S)N1CCC(c2ccccc2C)=N1,
,,,,CC1CN(C(N)=S)N=C1c1ccc(F)cc1 (stereo unspecified),inhibition at 100 µM [3]: 40%; inhibition at 100 µM [2]: 40%
,,,,O=C(NCCN1CCOCC1)c1ccc(Cl)cc1 [MOCLOBEMIDE],inhibition (INH) [4]: Not Active
,,,,CC1CN(C(N)=S)N=C1c1ccc(Cl)cc1 (stereo unspecified),inhibition at 100 µM [3]: 40%; inhibition at 100 µM [2]: 40%
,Not Active,,,CNC(=S)N1CC(C)C(c2ccccc2)=N1 (stereo unspecified),inhibition at 100 µM [3]: 40%
,Not Active,,Not Active,Cc1ccccc1C1=NN(C(N)=S)CC1,
34.8,Not Active,> 2.87,,CNC(=S)N1CC(C)C(c2ccc(Cl)cc2)=N1 (stereo unspecified),
71.3,Not Active,> 1.4,,CNC(=S)N1CCC(c2cccc(OC)c2)=N1,
,,,,CNC(=S)N1CC(C)C(c2ccc(C)cc2)=N1 (stereo unspecified),inhibition at 100 µM [3]: 40%; inhibition at 100 µM [2]: 40%
,Not Active,,Not Active,NC(=S)N1CCC(c2ccc(F)cc2)=N1,
84.6,,> 1.18,,COc1ccc(C2=NN(C(N)=S)CC2C)cc1 (stereo unspecified),inhibition at 100 µM [2]: 40%
15.5,Not Active,> 6.46,,COc1ccc(C2=NN(C(N)=S)CC2)cc1,
51,Not Active,> 1.96,,CNC(=S)N1CCC(c2ccc(F)cc2)=N1,
,Not Active,,Not Active,NC(=S)N1CCC(c2cccs2)=N1,
13.7,Not Active,> 7.3,,CNC(=S)N1CCC(c2ccc(OC)cc2)=N1,
53.4,Not Active,> 1.87,,CNC(=S)N1CCC(c2cccc(C)c2)=N1,
16.8,,> 5.96,,CNC(=S)N1CCC(c2ccc(C)cc2)=N1,inhibition at 100 µM [2]: 40%
,Not Active,,,CC1CN(C(N)=S)N=C1c1ccccc1 (stereo unspecified),inhibition at 100 µM [3]: 40%
,Not Active,,Not Active,NC(=S)N1CCC(c2ccc(Cl)cc2Cl)=N1,
49.4,Not Active,> 2.02,,CNC(=S)N1CC(C)C(c2ccc(OC)cc2)=N1 (stereo unspecified),
,Not Active,,Not Active,CNC(=S)N1CCC(c2cccs2)=N1,
,Not Active,,,Cc1ccc(C2=NN(C(N)=S)CC2C)cc1 (stereo unspecified),inhibition at 100 µM [3]: 40%
,Not Active,,Not Active,Cc1cccc(C2=NN(C(N)=S)CC2)c1,
,Not Active,,,CNC(=S)N1CC(C)C(c2ccc(F)cc2)=N1 (stereo unspecified),inhibition at 100 µM [3]: 40%
,Not Active,,Not Active,COc1cccc(C2=NN(C(N)=S)CC2)c1,
